Laboratory results: ChEMBL document CHEMBL4024789, “Neutral Porphyrin Derivative Exerts Anticancer Activity by Targeting Cellular Topoisomerase I (Top1) and Promotes Apoptotic Cell Death without Stabilizing Top1-DNA Cleavage Complexes” (J Med Chem, 2018)
Activity calls are given as the source filed them. The calls are words filed in the database; no cut-off is given here.

Tests used:
[1] = target: T1, DNA topoisomerase 1 (Homo sapiens, UniProt P11387); assay: Inhibition of recombinant human topoisomerase-1 expressed in baculovirus infected sf9 cells using supercoiled pBS SK(+) DNA as substrate after 15 mins by ethidium bromide staining based agarose gel electrophoresis method
T1 sequence (P11387 whole entry): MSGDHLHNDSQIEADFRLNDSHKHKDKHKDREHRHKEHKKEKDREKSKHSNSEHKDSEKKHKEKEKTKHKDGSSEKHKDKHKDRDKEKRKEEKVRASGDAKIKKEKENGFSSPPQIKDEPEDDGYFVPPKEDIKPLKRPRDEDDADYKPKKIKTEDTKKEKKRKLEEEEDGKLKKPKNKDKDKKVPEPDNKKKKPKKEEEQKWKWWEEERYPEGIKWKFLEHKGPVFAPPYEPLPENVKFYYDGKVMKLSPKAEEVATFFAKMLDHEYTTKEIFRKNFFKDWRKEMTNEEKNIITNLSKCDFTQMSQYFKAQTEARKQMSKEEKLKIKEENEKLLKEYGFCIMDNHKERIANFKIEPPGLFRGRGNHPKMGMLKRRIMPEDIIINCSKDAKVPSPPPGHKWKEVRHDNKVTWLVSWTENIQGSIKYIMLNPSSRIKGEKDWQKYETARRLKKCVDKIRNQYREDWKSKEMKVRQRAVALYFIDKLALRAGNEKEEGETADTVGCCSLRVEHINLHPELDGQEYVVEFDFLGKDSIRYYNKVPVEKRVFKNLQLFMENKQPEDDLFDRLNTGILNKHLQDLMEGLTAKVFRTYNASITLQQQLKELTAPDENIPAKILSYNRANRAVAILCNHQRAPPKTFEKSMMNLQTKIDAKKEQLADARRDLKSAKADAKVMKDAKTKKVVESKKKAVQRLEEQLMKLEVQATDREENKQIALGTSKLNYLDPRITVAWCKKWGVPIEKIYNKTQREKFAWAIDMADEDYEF
Summary of the method: (§1)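 Relaxation assay: 90 fmol supercoiled pBS (SK+) DNA with 30 fmol recombinant Top1 (Sf-9/baculovirus). Compound either preincubated with Top1 for 5 min before DNA addition, or added simultaneously with DNA; then 37 °C for 15 min. Vehicle 2% DMSO. Read on 1% agarose gel. EC50 from mean ± SD of three experiments.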

[2] = target: T1, DNA topoisomerase 1; assay: Inhibition of recombinant human topoisomerase-1 expressed in baculovirus infected sf9 cells using supercoiled pBS SK(+) DNA as substrate preincubated for 5 mins followed by substrate addition measured after 15 mins by ethidium bromide staining based agarose gel electrophoresis method; summary of the method: as §1
[3] = system: Bacteria; assay: Induction of relaxed pBluescript SK(+) DNA intercalation (unknown origin) assessed as negative supercoiling at 300 uM after 15 mins by agarose gel electrophoresis method
Summary of the method: (§2)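 Top1 unwinding assay: excess Top1 first relaxes 50 fmol supercoiled pBS (SK+) DNA, then the relaxed DNA is incubated with compound at 50, 100 or 300 μM (m-AMSA and etoposide as references). Negative supercoiling read on agarose gel.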

[4] = system: Bacteria; assay: Induction of relaxed pBluescript SK(+) DNA intercalation (unknown origin) assessed as negative supercoiling at 50 uM after 15 mins by agarose gel electrophoresis method; summary of the method: as §2

Row | SMILES | EC50 [1] [µM] | EC50 [2] [µM] | Activity [3] | Activity [4]
1 | Brc1ccc(-c2c3nc(c(-c4ccc(-c5ccncc5)cc4)c4ccc([nH]4)c(-c4ccc(Br)cc4)c4nc(c(-c5ccc(-c6ccncc6)cc5)c5ccc2[nH]5)C=C4)C=C3)cc1 | > 50 | > 50 |  | 
2 | Brc1ccc(-c2c3nc(c(-c4ccncc4)c4ccc([nH]4)c(-c4ccc(Br)cc4)c4nc(c(-c5ccncc5)c5ccc2[nH]5)C=C4)C=C3)cc1 | > 50 | > 50 |  | 
3 | Brc1ccc(-c2c3nc(c(-c4ccncc4)c4ccc([nH]4)c(-c4ccncc4)c4nc(c(-c5ccncc5)c5ccc2[nH]5)C=C4)C=C3)cc1 | > 50 | > 50 |  | 
4 | Nc1ccc(-c2ccc(-c3c4nc(c(-c5ccc(-c6ccc(N)cc6)cc5)c5ccc([nH]5)c(-c5ccncc5)c5nc(c(-c6ccncc6)c6ccc3[nH]6)C=C5)C=C4)cc2)cc1 | 82.8 | 63.4 |  | 
5 | Brc1ccc(-c2c3nc(c(-c4ccc(Br)cc4)c4ccc([nH]4)c(-c4ccncc4)c4nc(c(-c5ccncc5)c5ccc2[nH]5)C=C4)C=C3)cc1 | > 50 | > 50 |  | 

The remaining lines, values ahead:

Row | EC50 [1] [µM] | EC50 [2] [µM] | Activity [3] | Activity [4] | SMILES
6 | 2.02 | 0.563 |  |  | O=C(O)c1ccc(-c2c3nc(c(-c4ccc(C(=O)O)cc4)c4ccc([nH]4)c(-c4ccc(C(=O)O)cc4)c4nc(c(-c5ccc(C(=O)O)cc5)c5ccc2[nH]5)C=C4)C=C3)cc1
7 |  |  | inactive |  | COc1cc([C@@H]2c3cc4c(cc3[C@@H](O[C@@H]3O[C@@H]5CO[C@@H](C)O[C@H]5[C@H](O)[C@H]3O)[C@H]3COC(=O)[C@H]23)OCO4)cc(OC)c1O
8 | > 50 | > 50 |  |  | C1=Cc2nc1c(-c1ccccc1)c1ccc([nH]1)c(-c1ccccc1)c1nc(c(-c3ccccc3)c3ccc([nH]3)c2-c2ccccc2)C=C1
9 | 1.97 | 1.23 |  |  | CN(C)c1ccc(-c2c3nc(c(-c4ccc(N(C)C)cc4)c4ccc([nH]4)c(-c4ccc(N(C)C)cc4)c4nc(c(-c5ccc(C(=O)O)cc5)c5ccc2[nH]5)C=C4)C=C3)cc1
10 |  |  |  | Active | COc1cc(NS(C)(=O)=O)ccc1Nc1c2ccccc2nc2ccccc12
11 | > 50 | > 50 |  |  | C1=Cc2nc1c(-c1ccncc1)c1ccc([nH]1)c(-c1ccncc1)c1nc(c(-c3ccncc3)c3ccc([nH]3)c2-c2ccncc2)C=C1
